From ChEMBL document CHEMBL4689842, “EUbOPEN Chemogenomics Library wave 1” (2021)
Several values for one entry are separate records, joined by “and”; a condition that tells them apart may be missing. Identical values can stand only once.

System: U2OS
Experiment: Multiplex assay against U2OS
Assay type: toxicity, cell-based
Details: human
Method in brief: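 Cells stained live at seeding with Hoechst33342, BioTracker Green Microtubule Cytoskeleton Dye, MitoTracker Red and Annexin V Alexa Fluor 680 were imaged on a CQ1 microscope at 37°C and 5% CO2 after compound addition. Their classification by CellPathfinder machine-learning gating ran from Hoechst high-intensity objects versus normal cells, to healthy, pyknosed or fragmented nuclei among normal cells, to mitotic or apoptotic among pyknosed cells. Tubulin, mitochondrial-mass and membrane-permeability phenotypes are per cents of healthy-nucleus cells.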

[1] = 12 h, 1 µM, compound concentration 1 uM, replicate 1
[2] = 12 h, 1 µM, compound concentration 1 uM, replicate 2
[3] = 12 h, 10 µM, compound concentration 10 uM, replicate 1
[4] = 12 h, 10 µM, compound concentration 10 uM, replicate 2
[5] = 24 h, 1 µM, compound concentration 1 uM, replicate 1
[6] = 24 h, 1 µM, compound concentration 1 uM, replicate 2
[7] = 24 h, 10 µM, compound concentration 10 uM, replicate 1
[8] = 24 h, 10 µM, compound concentration 10 uM, replicate 2

`CNC(=O)c1ccc(Nc2ncc(C(F)(F)F)c(NCc3nccnc3N(C)S(C)(=O)=O)n2)cc1` [DEFACTINIB] was tested, and the “Population Apoptotic (%)” value [1] was 22% and 66%, the “Population Healthy Nuclei (%)” value [1] was 90% and 65% and the “Population Hoechst High Intensity Objects (%)” value [1] was 4% and 6%. The “Population Membrane Permeable-Phenotype (%)” value [1] was 13% and 37%, the “Population Mitochondria Different-Phenotype (%)” value [1] was 27% and 15% and the “Population Mitotic Cells (%)” value [1] was 77% and 33%. The “Population Normal (%)” value [1] was 95% and 93%, the “Population Pyknosed Nuclei (%)” value [1] was 4% and 12% and the “Population Tubulin-Different-Phenotype (%)” value [1] was 21% and 36%. The “Total Cell Count” value [1] was 194 and 96, the “Population Apoptotic (%)” value [2] was 25% and 42% and the “Population Fragmented Nuclei (%)” value [2] was 6% and 9%. For the same molecule, the “Population Healthy Nuclei (%)” value [2] was 89% and 77%, the “Population Hoechst High Intensity Objects (%)” value [2] was 13% and 9% and the “Population Mitochondria Different-Phenotype (%)” value [2] was 28% and 16%. The “Population Mitotic Cells (%)” value [2] was 75% and 57%, the “Population Normal (%)” value [2] was 86% and 90% and the “Population Pyknosed Nuclei (%)” value [2] was 13%. The “Population Tubulin-Different-Phenotype (%)” value [2] was 24%, the “Total Cell Count” value [2] was 107 and 86 and the “Population Apoptotic (%)” value [3] was 64% and 37%. The “Population Fragmented Nuclei (%)” value [3] was 14% and 7%, the “Population Healthy Nuclei (%)” value [3] was 65% and 83% and the “Population Hoechst High Intensity Objects (%)” value [3] was 8% and 3%. The “Population Mitochondria Different-Phenotype (%)” value [3] was 13% and 25%, the “Population Mitotic Cells (%)” value [3] was 35% and 62% and the “Population Normal (%)” value [3] was 91% and 96%. The “Population Pyknosed Nuclei (%)” value [3] was 20% and 8%, the “Population Tubulin-Different-Phenotype (%)” value [3] was 32% and 24% and the “Total Cell Count” value [3] was 148 and 188. The “Population Apoptotic (%)” value [4] was 33% and 28%, the “Population Healthy Nuclei (%)” value [4] was 44% and 80% and the “Population Hoechst High Intensity Objects (%)” value [4] was 30% and 18%. For the same molecule, the “Population Membrane Permeable-Phenotype (%)” value [4] was 26%, the “Population Mitotic Cells (%)” value [4] was 66% and 71% and the “Population Normal (%)” value [4] was 69% and 81%. For the same molecule, the “Population Pyknosed Nuclei (%)” value [4] was 10%, the “Population Tubulin-Different-Phenotype (%)” value [4] was 23% and 30% and the “Total Cell Count” value [4] was 166 and 106. The “Population Apoptotic (%)” value [5] was 46% and 76%, the “Population Healthy Nuclei (%)” value [5] was 88% and 62% and the “Population Hoechst High Intensity Objects (%)” value [5] was 0% and 10%. For the same molecule, the “Population Mitochondria Different-Phenotype (%)” value [5] was 29% and 32%, the “Population Mitotic Cells (%)” value [5] was 53% and 24% and the “Population Normal (%)” value [5] was 99% and 89%. The “Population Pyknosed Nuclei (%)” value [5] was 5% and 15%, the “Population Tubulin-Different-Phenotype (%)” value [5] was 30% and 46% and the “Total Cell Count” value [5] was 259. The “Population Fragmented Nuclei (%)” value [6] was 7% and 20%, the “Population Healthy Nuclei (%)” value [6] was 90% and 57% and the “Population Hoechst High Intensity Objects (%)” value [6] was 9% and 7%. For the same molecule, the “Population Mitochondria Different-Phenotype (%)” value [6] was 37% and 31%, the “Population Mitotic Cells (%)” value [6] was 100% and 34% and the “Population Normal (%)” value [6] was 90% and 92%. For the same molecule, the “Population Tubulin-Different-Phenotype (%)” value [6] was 29% and 36%, the “Total Cell Count” value [6] was 129 and 90 and the “Population Apoptotic (%)” value [7] was 68% and 42%. The “Population Healthy Nuclei (%)” value [7] was 51% and 88%, the “Population Mitochondria Different-Phenotype (%)” value [7] was 28% and 32% and the “Population Mitotic Cells (%)” value [7] was 31% and 57%. For the same molecule, the “Population Normal (%)” value [7] was 89% and 97%, the “Population Tubulin-Different-Phenotype (%)” value [7] was 40% and 26% and the “Total Cell Count” value [7] was 139 and 241. For the same molecule, the “Population Apoptotic (%)” value [8] was 40% and 20%, the “Population Hoechst High Intensity Objects (%)” value [8] was 27% and 11% and the “Population Membrane Permeable-Phenotype (%)” value [8] was 25% and 17%. The “Population Mitochondria Different-Phenotype (%)” value [8] was 37% and 38%, the “Population Mitotic Cells (%)” value [8] was 59% and 80% and the “Population Normal (%)” value [8] was 72% and 88%. The “Population Tubulin-Different-Phenotype (%)” value [8] was 34% and 28% and the “Total Cell Count” value [8] was 163 and 126.
